Test results reported in the array DNA melting data of Ke et al. (doi:10.1101/2024.01.08.574731).

Experiments:
[1] = melting temperature; fluorescence melt of hairpins on a sequencing array, two-state fit, raised by 9.35 °C to match UV melts; settings: sodium 0.088 M
How it was run: (§1)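 Cy3 fluorescence of library hairpins on a sequenced MiSeq flow cell, with annealed Cy3 and quencher oligos, was imaged in 50 mM Na-HEPES pH 8.0, 25 mM NaCl in 2.5 °C steps up to 60 °C. Signals were normalised to pre-quench Cy3 and to control variants. Melting temperature and folding enthalpy came from bootstrapped two-state fits, inverse-variance combined over four replicates. Fitted temperatures were raised by 9.35 °C to match UV melts.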

[2] = folding enthalpy; higher = less favourable; fluorescence melt of hairpins on a sequencing array, two-state fit; settings: sodium 0.088 M
How it was run: as §1

## GTCGCGACGAAAGTCGAC (((..(((....))))))
[1]
  Tm: 38.2 °C
[2]
  folding enthalpy: -8.29 kcal/mol

## GATCACTTGCGTGATC ((((((....))))))
[1]
  Tm: 55.9 °C
[2]
  folding enthalpy: -40.7 kcal/mol

## ATGTCGAAAGACAT (((((....)))))
[1]
  Tm: 53.5 °C
[2]
  folding enthalpy: -19.6 kcal/mol

## GATCTCACTGGAGATC ((((((....))))))
[1]
  Tm: 51.3 °C
[2]
  folding enthalpy: -40 kcal/mol

## GATGACCGAAAGGTAATC (((.(((....))).)))
[1]
  Tm: 47.1 °C
[2]
  folding enthalpy: -23.4 kcal/mol

## GATCGTTACGACGATC ((((((....))))))
[1]
  Tm: 57.1 °C
[2]
  folding enthalpy: -39.9 kcal/mol

## GGTCTCGAAAGAGCAACC ((((((....)))..)))
[1]
  Tm: 34.5 °C
[2]
  folding enthalpy: -14.2 kcal/mol

## GATCCACATTGGATC ((((((...))))))
[1]
  Tm: 52.2 °C
[2]
  folding enthalpy: -25.2 kcal/mol

## GACTATGGAAACATAGTC (((((((....)))))))
[1]
  Tm: 54.5 °C
[2]
  folding enthalpy: -46.8 kcal/mol

## GCGACTAATCGC ((((....))))
[1]
  Tm: 47.2 °C
[2]
  folding enthalpy: -24.2 kcal/mol

## GCAAGATCGAAAGATTGC (((..(((....))))))
[1]
  Tm: 38 °C
[2]
  folding enthalpy: -21.3 kcal/mol

## GTTTCGGGAAACCGGAAC (((.(((....))).)))
[1]
  Tm: 49.6 °C
[2]
  folding enthalpy: -35.2 kcal/mol

## GTGAACGAAAGTTACAC ((((((....))).)))
[1]
  Tm: 38.8 °C
[2]
  folding enthalpy: -17.7 kcal/mol

## GTTTAGGGAAACTTAAAC (((((.(....).)))))
[1]
  Tm: 35.5 °C
[2]
  folding enthalpy: -15.4 kcal/mol

## GGTTTGGGAAACTAAGCC ((.((.(....).)).))
[1]
  Tm: 30.2 °C
[2]
  folding enthalpy: -13.6 kcal/mol

## GTACCAGGAAACTGGCAC ((.((((....)))).))
[1]
  Tm: 42.1 °C
[2]
  folding enthalpy: -21.1 kcal/mol

## GTACACCCGAAAGGGTAC (((..(((....))))))
[1]
  Tm: 33 °C
[2]
  folding enthalpy: -9.29 kcal/mol

## GCGGGATGCCGC ((((....))))
[1]
  Tm: 55.8 °C
[2]
  folding enthalpy: -22.6 kcal/mol

## GCAATACCGAAAGGTTGC (((..(((....))))))
[1]
  Tm: 45.5 °C
[2]
  folding enthalpy: -21.6 kcal/mol

## GCTCATGGAAACGTGAGC (((((.(....).)))))
[1]
  Tm: 53.4 °C
[2]
  folding enthalpy: -47.5 kcal/mol

## GGAATTCGAAAGAAATCC (((.(((....))).)))
[1]
  Tm: 39.5 °C
[2]
  folding enthalpy: -30.5 kcal/mol

## GCAAAAGCGAAAGCTTGC (((..(((....))))))
[1]
  Tm: 51.4 °C
[2]
  folding enthalpy: -18.3 kcal/mol

## GTGCCCGAAAGGGCCCAC ((((((....)))..)))
[1]
  Tm: 41 °C
[2]
  folding enthalpy: -5.79 kcal/mol

## GCTGCGTCGAAAGACAGC (((..(((....))))))
[1]
  Tm: 47.1 °C
[2]
  folding enthalpy: -14.5 kcal/mol

## GATCTGAATCAGATC ((((((...))))))
[1]
  Tm: 44.7 °C
[2]
  folding enthalpy: -34 kcal/mol

## GCTGACGAAAGTCACAGC ((((((....)))..)))
[1]
  Tm: 45.3 °C
[2]
  folding enthalpy: -15.4 kcal/mol

## GACGCCGAAAGGCCCGTC ((((((....)))..)))
[1]
  Tm: 37 °C
[2]
  folding enthalpy: -13.9 kcal/mol

## GCTTACGAAAGTATGAGC ((((((....)))..)))
[1]
  Tm: 34.7 °C
[2]
  folding enthalpy: -20.5 kcal/mol

## GATCAACACTTGATC ((((((...))))))
[1]
  Tm: 40.5 °C
[2]
  folding enthalpy: -31.6 kcal/mol

## GATCAATATATTGATC ((((((....))))))
[1]
  Tm: 49.1 °C
[2]
  folding enthalpy: -47.1 kcal/mol

## GGCGTCGAAAGACGTGCC ((((((....)))..)))
[1]
  Tm: 51.1 °C
[2]
  folding enthalpy: -12 kcal/mol

## GGTTCGGGAAACCGAACC (((((((....)))))))
[1]
  Tm: 69.2 °C
[2]
  folding enthalpy: -38.2 kcal/mol

## GATCTGATACCAGATC ((((((....))))))
[1]
  Tm: 47.1 °C
[2]
  folding enthalpy: -40.8 kcal/mol

## GAGTGCGAAAGCATCTC ((((((....))).)))
[1]
  Tm: 52.1 °C
[2]
  folding enthalpy: -21 kcal/mol

## GCAGTCCGAAAGGATTGC (((.(((....))).)))
[1]
  Tm: 60.2 °C
[2]
  folding enthalpy: -46.3 kcal/mol

## GATGGAGGAAACCCCATC (((((.(....).)))))
[1]
  Tm: 43 °C
[2]
  folding enthalpy: -31.6 kcal/mol

## GGGATGAAAATCCC (((((....)))))
[1]
  Tm: 56.5 °C
[2]
  folding enthalpy: -28.8 kcal/mol

## GATCACCAGGGTGATC ((((((....))))))
[1]
  Tm: 62.2 °C
[2]
  folding enthalpy: -36.5 kcal/mol

## GCCTGGCGAAAGCGAGGC ((((.((....)).))))
[1]
  Tm: 68.2 °C
[2]
  folding enthalpy: -26.8 kcal/mol

## GATCTGCGCTCAGATC ((((((....))))))
[1]
  Tm: 49.3 °C
[2]
  folding enthalpy: -39.7 kcal/mol

## GGATGTACGAAAGTATCC (((..(((....))))))
[1]
  Tm: 37.9 °C
[2]
  folding enthalpy: -20.2 kcal/mol

## GCGACGCGAAAGCTTCGC ((((.((....)).))))
[1]
  Tm: 65.2 °C
[2]
  folding enthalpy: -45.6 kcal/mol

## GATAGTGGAAACGCTATC (((((.(....).)))))
[1]
  Tm: 42.9 °C
[2]
  folding enthalpy: -25.7 kcal/mol

## GGTTCCGAAAGGAGAACC ((((((....)))..)))
[1]
  Tm: 45.1 °C
[2]
  folding enthalpy: -24.5 kcal/mol

## GTATGGGGAAACCCATGC (.(((((....))))).)
[1]
  Tm: 49 °C
[2]
  folding enthalpy: -20.9 kcal/mol

## GCGAACGAAAGTTGACGC ((((((....)))..)))
[1]
  Tm: 44.1 °C
[2]
  folding enthalpy: -23 kcal/mol

## GCGGCTACCGC ((((...))))
[1]
  Tm: 57.7 °C
[2]
  folding enthalpy: -21 kcal/mol

## GAAATAGGAAACTGTTTC ((((.((....)).))))
[1]
  Tm: 36.1 °C
[2]
  folding enthalpy: -21.3 kcal/mol

## GATCCATCTGTGGATC ((((((....))))))
[1]
  Tm: 54.3 °C
[2]
  folding enthalpy: -36.4 kcal/mol

## GCCCGCCGAAAGGCAGGC (((.(((....))).)))
[1]
  Tm: 69 °C
[2]
  folding enthalpy: -20.8 kcal/mol

## GGGGTGGGAAACTACCCC (((((.(....).)))))
[1]
  Tm: 55.8 °C
[2]
  folding enthalpy: -46.6 kcal/mol

## GAGTACGAAAGTAGCTC ((((((....))).)))
[1]
  Tm: 37.5 °C
[2]
  folding enthalpy: -23.3 kcal/mol

## GCACCGCGAAAGCAATGC (((..((....))..)))
[1]
  Tm: 27.3 °C
[2]
  folding enthalpy: -8.2 kcal/mol

## GATCTGTTCACAGATC ((((((....))))))
[1]
  Tm: 56.9 °C
[2]
  folding enthalpy: -35.1 kcal/mol

## GTGATGTCGAAAGACCAC (((..(((....))))))
[1]
  Tm: 40.4 °C
[2]
  folding enthalpy: -15 kcal/mol

## GTTCACGAAAGTGTAAC ((((((....))).)))
[1]
  Tm: 38.7 °C
[2]
  folding enthalpy: -18.8 kcal/mol

## GTGTTTGGAAACAAATAC ((.((((....)))).))
[1]
  Tm: 41.2 °C
[2]
  folding enthalpy: -29 kcal/mol

## GTGAGCGGAAACGCTTAC ((.((((....)))).))
[1]
  Tm: 51.6 °C
[2]
  folding enthalpy: -27.1 kcal/mol

## GAGACCGAAAGGTACCTC ((((((....)))..)))
[1]
  Tm: 30.7 °C
[2]
  folding enthalpy: -11.9 kcal/mol

## GGCAACGAAAGTTTTGCC ((((((....)))..)))
[1]
  Tm: 44.9 °C
[2]
  folding enthalpy: -26 kcal/mol

## CGAAGCGGAAACGCTCG (((.(((....))))))
[1]
  Tm: 53.5 °C
[2]
  folding enthalpy: -22.7 kcal/mol

## GCGGTAGGAAACTGCTGC ((.(.((....)).).))
[1]
  Tm: 45.5 °C
[2]
  folding enthalpy: -27.5 kcal/mol

## GGACTAGGAAACTGGTTC (.((.((....)).)).)
[1]
  Tm: 29.8 °C
[2]
  folding enthalpy: -13.1 kcal/mol

## GGCAAGAAATTGCC (((((....)))))
[1]
  Tm: 53 °C
[2]
  folding enthalpy: -33.2 kcal/mol

## GGACTGGGAAACCGGTTC (.((.((....)).)).)
[1]
  Tm: 37.5 °C
[2]
  folding enthalpy: -25.5 kcal/mol

## GGCTTCGCGAAAGCGGCC (((..(((....))))))
[1]
  Tm: 48.8 °C
[2]
  folding enthalpy: -16.4 kcal/mol

## GGGTAGCGAAAGCTTCCC (((.(((....))).)))
[1]
  Tm: 56.6 °C
[2]
  folding enthalpy: -36.5 kcal/mol

## GATTCCGAAAGGAGCATC ((((((....)))..)))
[1]
  Tm: 27.3 °C
[2]
  folding enthalpy: -11.6 kcal/mol

## GCGATTGGAAACAACCGC (((.(((....))).)))
[1]
  Tm: 48.4 °C
[2]
  folding enthalpy: -32.7 kcal/mol
